Experimental data from paper PMC7978421 (Science Advances, 2021).

Tests used:
15N hASF1A(1-156) = 15N hASF1A(1-156) (Homo sapiens, UniProt Q9Y294); test: NMR 1H-15N SOFAST HMQC titration of 15N-hASF1A; assay type: binding
Method in brief: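 Uniformly 15N-labelled hASF1A(1-156) (M9, 15NH4Cl) at 40 μM in 50 mM tris-HCl pH 7.5, 0.1 mM EDTA, DSS, NaN3, protease inhibitors, 10% D2O. Spectra at 293 or 298 K, 600 MHz, with stepwise test compound additions. Δδ = √(ΔHN² + (0.17ΔN)²), normalised to saturation maximum. Kd fitted against total compound concentration for nine residues shifting >0.07 ppm; mean ± SD reported.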

hASF1A(1-156) = hASF1A(1-156) (Homo sapiens, UniProt Q9Y294); test: Isothermal titration calorimetry; assay type: binding
Chain of hASF1A(1-156) (Q9Y294 1-156): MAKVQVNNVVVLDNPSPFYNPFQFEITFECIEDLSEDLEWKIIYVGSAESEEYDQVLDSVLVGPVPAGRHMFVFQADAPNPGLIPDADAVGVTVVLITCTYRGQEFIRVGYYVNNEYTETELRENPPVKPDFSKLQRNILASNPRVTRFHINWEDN

ASF1 = conditions: cited from earlier work
[1] = VP-ITC, 20°C, 50 mM tris-HCl pH 7.5, at least duplicate

Chain of 15N hASF1A(1-156) (Q9Y294 1-156): as above

Row | Kd (15N hASF1A(1-156)) [µM] | Exchange regime upon 15N-ASF1 titration (15N hASF1A(1-156); NMR titration, chemical shift variation of hASF1A residues) | Kd (hASF1A(1-156)) [µM] | Affinities times lower than the P1 to P4 peptide series (hASF1A(1-156); ITC) [times] | N (ITC stoichiometry) (hASF1A(1-156); [1]) | ΔH (hASF1A(1-156); [1]) [kcal/mol] | −TΔS (hASF1A(1-156); [1]) [kcal/mol] | Compound | Affinity for ASF1 (ASF1)
1 | 4 ± 1 | fast exchange rate | 2.7 ± 0.6 | 10 to 80 | 1.0 ± 0.1 | -2.2 ± 0.1 | -4.8 ± 0.2 | CC[C@H](C)[C@H](NC(=O)[C@H](CCCNC(=N)N)NC(=O)NC[C@H](CCC(N)=O)NC(=O)NC[C@H](CC(C)C)NC(=O)NC[C@H](CCCNC(=N)N)NC(=O)NC[C@H](Cc1ccc2ccccc2c1)NC(=O)[C@H](CCCCN)NC(=O)[C@H](CCC(=O)O)NC(C)=O)C(=O)N[C@@H](C)C(N)=O [C2] | –
2 | – | – | – | – | – | – | – | ASTEEKWARLARRIAGAGGVTLDGFG [ip4] | low nanomolar range
